Source: ChEMBL document CHEMBL1158602, “Dihydro-pyrano[2,3-b]pyridines and tetrahydro-1,8-naphthyridines as CB1 receptor inverse agonists: synthesis, SAR and biological evaluation” (Bioorg Med Chem Lett, 2010)

Experiments:
[1] = Clearance in rat plasma at 1 mg/kg, iv after 4 hrs; assay type: ADME, organism-based; design: dose 1 mg/kg, route intravenous
[2] = Oral bioavailability in rat at 1 mg/kg, iv after 4 hrs; assay type: ADME, organism-based; conditions: in vivo
Cannabinoid receptor 1 = Cannabinoid receptor 1 (Homo sapiens, UniProt P21554); experiment: Binding affinity to human CB1 receptor
Cannabinoid receptor 1, sequence (P21554 whole entry): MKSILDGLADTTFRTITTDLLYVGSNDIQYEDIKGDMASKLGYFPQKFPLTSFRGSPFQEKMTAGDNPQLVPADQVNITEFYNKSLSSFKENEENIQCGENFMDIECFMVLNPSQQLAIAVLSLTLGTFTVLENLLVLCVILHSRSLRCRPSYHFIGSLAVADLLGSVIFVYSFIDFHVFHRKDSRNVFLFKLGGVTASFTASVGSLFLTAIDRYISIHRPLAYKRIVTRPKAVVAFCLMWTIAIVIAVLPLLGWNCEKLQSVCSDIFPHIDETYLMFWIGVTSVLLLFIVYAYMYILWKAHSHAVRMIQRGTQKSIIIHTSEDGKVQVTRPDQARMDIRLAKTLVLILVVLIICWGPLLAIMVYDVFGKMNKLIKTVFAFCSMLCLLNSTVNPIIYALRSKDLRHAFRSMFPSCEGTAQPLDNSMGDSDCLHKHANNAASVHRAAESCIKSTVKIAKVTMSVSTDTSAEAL

[3] = Drug level in rat brain at 1 mg/kg, iv after 4 hrs; assay type: ADME, organism-based; design: dose 1 mg/kg, route intravenous; conditions: read-out: Drug uptake
In short: (§1)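 Rats given 1 mg/kg intravenously; brain and plasma drug concentrations measured 4 h after dosing, and the brain/plasma ratio taken from these levels.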

Rattus norvegicus [4] = experiment: Toxicity in diet-induced obese rat assessed as suppression in food intake at 3 mg/kg, po after 18 hrs; assay type: organism-based; design: dose 3 mg/kg, route oral; conditions: in vivo
[5] = Ratio of drug level in brain to plasma in rat at 1 mg/kg, iv after 4 hrs; assay type: ADME, organism-based; design: dose 1 mg/kg, route intravenous; conditions: brain and plasma; in short: as §1
[6] = biological target: Voltage-gated inwardly rectifying potassium channel KCNH2 (Homo sapiens, UniProt Q12809)
Voltage-gated inwardly rectifying potassium channel KCNH2, sequence (Q12809 whole entry): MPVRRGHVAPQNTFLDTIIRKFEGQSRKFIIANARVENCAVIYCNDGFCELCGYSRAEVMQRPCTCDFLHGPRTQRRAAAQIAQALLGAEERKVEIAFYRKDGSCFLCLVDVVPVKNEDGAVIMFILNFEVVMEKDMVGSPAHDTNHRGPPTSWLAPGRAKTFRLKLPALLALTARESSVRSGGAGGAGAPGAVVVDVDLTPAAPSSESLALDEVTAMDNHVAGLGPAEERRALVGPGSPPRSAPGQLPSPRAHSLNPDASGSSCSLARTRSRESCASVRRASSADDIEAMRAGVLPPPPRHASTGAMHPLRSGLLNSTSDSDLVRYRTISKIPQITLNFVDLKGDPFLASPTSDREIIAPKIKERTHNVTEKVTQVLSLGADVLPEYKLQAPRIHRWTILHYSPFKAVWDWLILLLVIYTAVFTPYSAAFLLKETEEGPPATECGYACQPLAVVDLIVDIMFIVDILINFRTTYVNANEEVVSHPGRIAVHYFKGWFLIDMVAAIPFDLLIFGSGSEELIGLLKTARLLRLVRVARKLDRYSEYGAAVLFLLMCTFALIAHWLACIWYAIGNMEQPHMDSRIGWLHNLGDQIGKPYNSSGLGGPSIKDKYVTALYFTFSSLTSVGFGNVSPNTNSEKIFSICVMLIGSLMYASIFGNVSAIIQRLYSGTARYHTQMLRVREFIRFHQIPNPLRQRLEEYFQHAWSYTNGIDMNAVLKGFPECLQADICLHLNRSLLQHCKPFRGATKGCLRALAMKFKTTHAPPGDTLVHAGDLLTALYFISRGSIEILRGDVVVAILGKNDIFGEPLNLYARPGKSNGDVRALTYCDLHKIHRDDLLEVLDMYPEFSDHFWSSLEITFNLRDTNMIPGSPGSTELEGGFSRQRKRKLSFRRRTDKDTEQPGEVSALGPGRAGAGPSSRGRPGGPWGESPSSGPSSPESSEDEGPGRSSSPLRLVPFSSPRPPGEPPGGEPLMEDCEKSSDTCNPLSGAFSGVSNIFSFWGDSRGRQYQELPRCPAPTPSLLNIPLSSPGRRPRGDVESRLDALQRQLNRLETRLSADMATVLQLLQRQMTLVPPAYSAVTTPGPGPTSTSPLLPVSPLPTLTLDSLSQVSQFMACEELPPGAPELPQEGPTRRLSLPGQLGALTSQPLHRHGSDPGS

Rattus norvegicus [7] = experiment: Toxicity in diet-induced obese rat assessed as change in body weight at 3 mg/kg, po after 18 hrs (RVb = 6 g); assay type: organism-based; design: dose 3 mg/kg, route oral; conditions: in vivo
In short: (§2)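 Diet-induced obese rats dosed orally at 3 mg/kg and monitored for 18 h (overnight); body weight change and food intake compared with vehicle-treated animals.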

[8] = Drug level in rat plasma at 1 mg/kg, iv after 4 hrs; assay type: ADME, organism-based; design: dose 1 mg/kg, route intravenous; conditions: read-out: Drug uptake; in short: as §1
[9] = Half life in rat at 1 mg/kg, iv after 4 hrs; assay type: ADME, organism-based; design: dose 1 mg/kg, route intravenous; conditions: in vivo
Cannabinoid receptor 2 = Cannabinoid receptor 2 (Homo sapiens, UniProt P34972); experiment: Binding affinity to human CB2 receptor
Cannabinoid receptor 2, sequence (P34972 whole entry): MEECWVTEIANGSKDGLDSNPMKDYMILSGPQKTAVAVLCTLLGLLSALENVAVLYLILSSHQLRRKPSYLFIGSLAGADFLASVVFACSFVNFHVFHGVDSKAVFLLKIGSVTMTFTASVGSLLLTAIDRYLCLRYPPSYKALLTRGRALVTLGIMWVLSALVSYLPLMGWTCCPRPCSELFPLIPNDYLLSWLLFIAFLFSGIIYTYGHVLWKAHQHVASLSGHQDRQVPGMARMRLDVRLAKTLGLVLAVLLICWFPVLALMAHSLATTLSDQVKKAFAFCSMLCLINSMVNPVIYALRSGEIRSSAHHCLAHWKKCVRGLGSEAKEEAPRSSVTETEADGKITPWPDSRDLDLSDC

Rattus norvegicus [10] = experiment: Toxicity in diet-induced obese rat assessed as change in body weight at 3 mg/kg, po after 18 hrs (RVb = 7 g); assay type: organism-based; design: dose 3 mg/kg, route oral; conditions: in vivo; in short: as §2
[11] = biological target: GABA-A receptor; agonist GABA site (Homo sapiens) (UniProt P14867+P47870+P28472+P48169+P34903+P18505+P47869+P31644+Q16445); experiment: Partial agonist activity at human GABAA receptor at 3 uM; assay type: functional
[12] = biological target: GABA-A receptor; agonist GABA site; experiment: Partial agonist activity at human GABAA receptor; assay type: functional
Rattus norvegicus [13] = experiment: Toxicity in diet-induced obese rat assessed as change in body weight at 3 mg/kg, po after 18 hrs (RVb = 10 g); assay type: organism-based; design: dose 3 mg/kg, route oral; conditions: in vivo
Rattus norvegicus [14] = experiment: Toxicity in diet-induced obese rat assessed as change in body weight at 3 mg/kg, po after 18 hrs (RVb = 5 g); assay type: organism-based; design: dose 3 mg/kg, route oral; conditions: in vivo

Structure (SMILES): CN1c2nc(-c3ccc(Cl)cc3Cl)c(-c3ccc(Cl)cc3)cc2C(C(=O)NCO)CC1(C)C (single isomer, unassigned; enantiomer 1) [6-(4-CHLOROPHENYL)-7-(2,4-DICHLOROPHENYL)-N-(HYDROXYMETHYL)-1,2,2-TRIMETHYL-1,2,3,4-TETRAHYDRO-1,8-NAPHTHYRIDINE-4-CARBOXAMIDE (ENANTIOMERIC MIX)]
- clearance [1]: 12 mL/min/kg
- bioavailability [2]: 25%
- IC50 (Cannabinoid receptor 1): 3.7 nM
- concentration at 4 h [3]: 76 nM
- Activity (Rattus norvegicus [4]): 55%
- Kp at 4 h [5]: 0.88
- IC50 [6]: 40 nM
- Activity (Rattus norvegicus [7]): -8 g
- concentration at 4 h [8]: 380 nM
- half-life [9]: 4.2 h
- IC50 (Cannabinoid receptor 2): 801 nM

Structure (SMILES): CC(C)(O)C(=O)NC1CC2(CCCCC2)Oc2nc(-c3ccccc3Cl)c(-c3ccc(Cl)cc3)cc21 (single isomer, unassigned; enantiomer 1) [N-(7'-(2-CHLOROPHENYL)-6'-(4-CHLOROPHENYL)-3',4'-DIHYDROSPIRO[CYCLOHEXANE-1,2'-PYRANO[2,3-B]PYRIDINE]-4'-YL)-2-HYDROXY-2-METHYLPROPANAMIDE (ENANTIOMERIC MIX)]
- clearance [1]: 62 mL/min/kg
- bioavailability [2]: 6%
- IC50 (Cannabinoid receptor 1): 0.7 nM
- concentration at 4 h [3]: 116 nM
- Activity (Rattus norvegicus [4]): 28%
- Kp at 4 h [5]: 3.5
- Activity (Rattus norvegicus [10]): 3 g
- concentration at 4 h [8]: 3500 nM
- half-life [9]: 1.9 h
- IC50 (Cannabinoid receptor 2): 3200 nM

Structure (SMILES): CC(C)(O)C(=O)c1oc2nc(-c3ccc(Cl)cc3Cl)c(-c3ccc(Cl)cc3)cc2c1NC(=O)CO
- Emax [11]: 18%
- EC50 [12]: 700 nM

Structure (SMILES): C[C@H](NC(=O)C(C)(C)Oc1ccc(C(F)(F)F)cn1)[C@@H](Cc1ccc(Cl)cc1)c1cccc(C#N)c1 [TARANABANT]
- Activity (Rattus norvegicus [4]): 49%
- Activity (Rattus norvegicus [13]): -10 g

Structure (SMILES): CC1(C)CC(NC(=O)CCO)c2cc(-c3ccc(Cl)cc3)c(-c3ccc(Cl)cc3Cl)nc2O1 (single isomer, unassigned; enantiomer 1) [N-(6-(4-CHLOROPHENYL)-7-(2,4-DICHLOROPHENYL)-2,2-DIMETHYL-3,4-DIHYDRO-2H-PYRANO[2,3-B]PYRIDIN-4-YL)-3-HYDROXYPROPANAMIDE (ENANTIOMERIC MIX)]
- clearance [1]: 3 mL/min/kg
- Activity (Rattus norvegicus [14]): -11 g
- bioavailability [2]: 85%
- IC50 (Cannabinoid receptor 1): 1.7 nM
- Activity (Rattus norvegicus [4]): 48%
- IC50 [6]: 380 nM
- half-life [9]: 13 h
- IC50 (Cannabinoid receptor 2): 2460 nM
